# Compounds with a hit are over-represented: about 3.5% of the library has one in this group of screens.
# Pf gamet viab: kills late stage P. falciparum gametocytes | P. falciparum stage V gametocytes, ATP luminescence, 24 h | inhibition, % at 10.9 µM | 0.065% of 150,000 active | AID 743093;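 active = inhibition above the mean plus 3 SD of compounds within the control limits, set per campaign, cut at about 38% in these data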;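 also: 0% = DMSO wells and 100% = medium only without gametocytes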
# NF-kB expr up: raises NF-kB expression in human neuronal cells; NF-kB reporter expression; active compounds read high; 1.6% of 190,000 active; fold change at 12.5 µM; in the data active = fold change above about 3.3
# STAT1 act: activators of IFN-gamma induced STAT1 signaling; 2.6% of 200,000 active; activation (% of control), % at 5.5 µM; NIH 3T3 STAT1-luciferase reporter, luminescence; 100% = IFN-gamma alone, no compound; AID 932;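 active = activation above the screen-wide mean activation plus 3 SD, cut at about 130% in these data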;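 also: raw ratio to IFN-gamma control signal so 100% means no change and 0% no light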
# FLuc inhib CS: counter-screen for luciferase assay inhibitors: firefly luciferase inhibition; ATPLite firefly luciferase biochemical luminescence, 10 min; inhibition, % at 10 µM; 1.5% of 200,000 active; AID 1006;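 active = inhibition above about 50% when tested at 10 µM, limit read from the data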
# Target sequence (P08659 whole entry, looked up): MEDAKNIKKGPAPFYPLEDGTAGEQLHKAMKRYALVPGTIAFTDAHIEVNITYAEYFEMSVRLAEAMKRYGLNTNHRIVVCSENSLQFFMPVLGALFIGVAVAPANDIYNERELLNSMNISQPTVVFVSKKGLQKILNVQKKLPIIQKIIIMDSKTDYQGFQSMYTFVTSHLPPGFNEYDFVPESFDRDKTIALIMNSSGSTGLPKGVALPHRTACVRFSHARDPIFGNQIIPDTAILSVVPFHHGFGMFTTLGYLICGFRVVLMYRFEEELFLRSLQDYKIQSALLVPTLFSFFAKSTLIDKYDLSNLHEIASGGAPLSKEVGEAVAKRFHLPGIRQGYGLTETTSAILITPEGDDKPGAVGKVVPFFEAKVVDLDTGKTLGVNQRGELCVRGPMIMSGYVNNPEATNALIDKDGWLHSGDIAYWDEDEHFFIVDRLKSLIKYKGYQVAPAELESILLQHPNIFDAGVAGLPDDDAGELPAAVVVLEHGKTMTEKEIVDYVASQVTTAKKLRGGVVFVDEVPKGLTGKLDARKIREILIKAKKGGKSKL
# APP 5'UTR act: activates APP 5'UTR luciferase reporter; SH-SY5Y APP 5'UTR luciferase reporter, luminescence; zero percent = DMSO vehicle wells; activation, % at 2 µM; 1% of 190,000 active; AID 1276;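 active = activation above a set limit, based on mean plus 3 SD of controls, cut at about 140% in these data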
# FLuc act counter: firefly luciferase counter-screen for stimulation assays | P08659 | ATPlite luciferase biochemical, luminescence, 10 min; 0 = ATP-free wells, 1 = DMSO control | activation factor at 10 µM | 200,000 tested, under 10 active;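 active = luciferase activation factor, scaled between plate controls, of at least 2 with compound at 10 µM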
#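 System: luciferase plus luciferin reagent, cell-free; medium: PBS as buffer for the ATP substrate; dosing: test compounds dosed from 2 mM stocks in 100% DMSO; timing: 10 min post-reagent at room temperature; measured by: luminescence measurement of luciferase light output; evaluation: luciferase activation, seen as luminescence increase over controls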
# The depositor's hits bear a star; . = no result shown.
SMILES,Pf gamet viab,NF-kB expr up,STAT1 act,FLuc inhib CS,APP 5'UTR act,FLuc act counter
O=C(Nc1ccccc1)c1ccc(CSc2ccccn2)cc1,.,3.3,133*,34,197*,0.7
O=S(=O)(NC1CCCC1)c1ccc(S(=O)(=O)N(Cc2cccs2)CC2CCCO2)cc1 (configuration not stated),8,0.78,93,-2,-3,1
Cc1ncoc1C(=O)Nc1ncc([N+](=O)[O-])s1,-3,2.4,142*,19,78,0.8
O=C(CCCOc1ccccc1)N1CCN(c2ccccn2)CC1,.,2.9,129*,1,153*,1
Cc1ccn2cc(CSc3ccccc3)nc2c1,.,6.3*,131*,42,172*,0.6
COC(=O)C1=C(C)NC(C)=C(C(=O)OC)C1c1ccc2ccccc2n1,.,0.93,98,-5,.,1
CC1CC(C)(C)NC(=S)N1CCCC(=O)Nc1ccc2c(c1)OCCO2 (configuration not stated),15,1.2,137*,4,61,1
Cc1nc2ccc(NC(=O)c3cncc(Br)c3)cc2s1,11,.,.,.,.,.
CC1(C)Cc2ccccc2C2=NNC(=O)C2=N1,-7,0.4,139*,1,-1,1
CCc1ccc(-c2cc(C(=O)NCc3ccccn3)c3ccccc3n2)cc1,.,0.85,108,61*,39,0.4
O=c1[nH][nH]cc1C=Nc1cc(Cl)ccc1O,-35,4.2*,83,1,-21,1
CC(C)Nc1nnc(SCC(=O)Nc2ccc3c(c2)C(=O)c2ccccc2C3=O)s1,.,0.59,127,8,112,0.9
C=CCNc1oc(C2CCCC2)nc1C#N,-20,.,.,.,.,.
C/C=C(\C)CN1CCN(c2ccc(C)cc2)CC1,.,1.5,99,-5,7,1.1
Fc1ccc2c(c1)[C@H]1OCC[C@H]1[C@@H](c1ccco1)N2,-28,1.5,103,-5,-1,1.1
Cc1ccc(-c2csc(C(C#N)=C3CCCC3)n2)cc1,.,3.2,125,32,23,0.7
C/C(=N\N1C(=O)c2ccccc2NC1c1ccco1)c1ccccc1O (configuration not stated),.,6.6*,117,2,56,1
c1ccc(COc2ccc(OCCCn3cncn3)cc2)cc1,-13,5.3*,114,46,136*,0.5
Cc1nc2cc(NC(=O)NCc3ccc4c(c3)OCO4)ccc2o1,.,0.85,91,-1,0,1
CN(CCC#N)c1ccc(/C=C(\C#N)c2ccccn2)cc1,15,2.9,141*,88*,180*,0.1
Nc1nnc(-c2ccc(F)cc2)s1,.,1.2,103,1,7,1
Cc1cc(NC(=O)/C=C/c2ccccc2Cl)n(-c2nc3ccccc3[nH]2)n1,-19,1.3,103,76*,74,0.2
COC(=O)c1c(-n2c(C)cc(C=O)c2C)sc2c1CCCC2,.,1.4,98,-10,-1,1.1
CC(C)(C)c1cc(C(=O)N2CCN(c3ncccn3)CC2)ccn1,-15,4.8*,96,-6,4,1.1
Nc1ccc(O)c(-c2nc3ccccc3s2)c1,.,2.1,128,21,22,0.8
SMILES,Pf gamet viab,NF-kB expr up,STAT1 act,FLuc inhib CS,APP 5'UTR act,FLuc act counter
Cc1ccc(NC(=O)c2nsc(Cl)c2Cl)cc1,23,.,.,.,.,.
NNc1nc2ccccc2c(=O)n1Cc1ccccc1,9,.,.,.,.,.
O=C(Nc1nc(-c2ccc(Cl)cc2)cs1)C1CCCO1 (configuration not stated),7,2.5,131*,1,36,1
Cc1ccc(N(C(=O)Cc2cccs2)C(C(=O)NC2CCCC2)c2ccncc2)cc1 (configuration not stated),1,1,102,-2,2,1
Cc1cccc(OCCCC(=O)Nc2ccc(N(C)C)cc2)c1,.,1.2,145*,3,92,1
Cc1cccc(NC(=O)c2onc3c2CCCC3)n1,14,2.5,119,92*,158*,0.1
Nc1c(C(=O)Nc2ccc(F)cc2)sc(=S)n1-c1ccccc1F,-26,1.7,131*,8,58,0.9
COc1cc2c(cc1C1NC(=S)NC(C)=C1C(=O)N(C)C)CCCC2 (configuration not stated),-2,1,108,-3,-12,1
Cc1nnc2c(N3CCN(CCO)CC3)nc3ccccc3n12,-10,.,.,.,.,.
Fc1ccccc1/C=C/c1ccc2ccccc2n1,7,6.7*,96,87*,196*,0.1
COc1ccccc1-c1noc(-c2ccco2)n1,.,2.6,131*,27,118,0.7
Cc1cc(C(=O)COC(=O)c2ccc[nH]c2=O)c(C)n1-c1ccccc1,11,0.9,68,91*,131,0.1
O=C(Nc1ccc(Cl)c(Cl)c1)Nc1ccccc1C(=O)O,7,7.7*,140*,67*,215*,0.3
Cc1ccc(NC(=O)COc2ccccc2[N+](=O)[O-])nc1,-24,5.5*,95,80*,31,0.2
Cc1nc2cc(NC(=O)N3c4ccccc4CC3C)ccc2o1 (configuration not stated),.,1.4,146*,62*,95,0.4
Cc1cc(NC(=O)c2ccc3c(c2)OCO3)no1,.,2.9,118,62*,92,0.4
Cc1ccc(-c2csc(NC(=O)C3=COCCO3)n2)cc1,-15,2.2,136*,3,73,1
CCOC(=O)N1CCN(CCCc2ccccc2)CC1,-9,.,.,.,.,.
CCOc1ccc(/C=N/NC(=O)C(O)c2ccccc2)c(O)c1 (configuration not stated),-52,.,.,.,.,.
COc1cc(/C=N/Nc2snc(SC)c2C#N)cc(OC)c1OC,.,1.7,92,-1,-8,1
Nc1nncn1C(=O)c1cccs1,.,0.98,102,-5,13,1.1
Cc1ccc2nc(-c3ccc4c(c3)OCCO4)cc(C(=O)O)c2c1,.,1.4,99,74*,22,0.3
O=C(c1ccc(S(=O)(=O)c2cccc(Cl)c2)c([N+](=O)[O-])c1)N1CCN(c2ccccn2)CC1,.,0.89,85,-2,1,1
O=C(Nc1cccc2c1CCCC2)C1CCCN(S(=O)(=O)c2cccc3nonc23)C1 (configuration not stated),10,1.1,92,-4,-18,1
NNC(=O)c1nc(Cl)c(Cl)c(N)c1Cl,-24,.,.,.,.,.
O=C(C1=C[C@H](c2csc3ccccc23)C[C@H](OCc2ccc(CO)cc2)O1)N1CCCCCCC1,-51,.,.,.,.,.

# Assay outcomes deposited in PubChem BioAssay by several laboratories.
